Screens as filed in PubChem BioAssay.
ABHD5-PLIN5 inh = ABHD5-PLIN5 interaction inhibitors, primary screen, cell lysate, split luciferase complementation, luminescence; AID 602281, 2012; Perilipin-5 (Homo sapiens) + 1-acylglycerol-3-phosphate O-acyltransferase ABHD5 (Homo …; Split G. princeps luciferase complementation, 4 h; actives 0.78% (n = 360,000); inhibition, % at 4 µM;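 active = inhibition above the mean inhibition across every tested compound plus 3 SD, cut at about 22% in these data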;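 also: 0% = DMSO only wells and the 100% control is not disclosed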
PRMT1 inh = PRMT1 methyltransferase inhibitors, primary screen, biochemical, fluorescence polarization | recombinant PRMT1, activity-based probe fluorescence polarization | inhibition, % at 2.79 µM | actives 1.3% (n = 370,000) | AID 652257, 2013;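 active = inhibition above about 21% made by adding two undisclosed values, limit read from the data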
LEDGF integ inh = blockers of LEDGF/p75-dependent integrase strand transfer – biochemical, TR-FRET, high throughput, primary screen; HIV-1 integrase (with human LEDGF/p75); TR-FRET IN-LEDGF/p75 DNA integration, Eu/Cy5; inhibition, % at 3.7 µM; actives 0.64% (n = 370,000); AID 743269, 2014;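 active = inhibition above the screen-wide mean plus 3 SD, cut at about 13% in these data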;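 also: signal is the Cy5 over europium emission ratio at 671 and 618 nm; 0% = plate median of compound wells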
MBD2 DNA inh = inhibitors of MBD2 binding to methylated DNA, primary screen, biochemical, TR-FRET, DNA-binding domain, human. Methyl-CpG-binding domain protein 2 (Homo sapiens), Q9UBB5. MBD2 binding to methylated oligonucleotide. actives 0.31% (n = 370,000). AID 686964, 2013. inhibition, % at 4.4 µM; in the data active = inhibition above about 13%
RBBP9 inh = human RBBP9 inhibitors, primary screen, biochemical, fluorescence polarization, FP-Rh probe, HTS; Serine hydrolase RBBP9 (Homo sapiens), O75884; recombinant RBBP9; inhibition, % at 7.94 µM; actives 0.2% (n = 220,000);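 active = inhibition above the campaign mean of all tested compounds plus 3 SD, cut at about 14% in these data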;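 also: plate controls were DMSO wells with RBBP9 for no effect and wells lacking RBBP9 protein for full effect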
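Measured by – fluorescence polarization · Test system – RBBP9 protein · Input – 2.5 µM RBBP9 dispensing solution, before mixing · Measure – percent inhibition from mP, scaled between DMSO and no-protein wells · Benchmarks – DMSO-treated enzyme wells and wells lacking RBBP9 · Times – preincubation 30 min plus labeling 45 min at 25 °C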
UHRF1 MBD2 ctr = UHRF1 methylated DNA binding inhibitors, primary screen, counter-screen for MBD2 inhibitor project, biochemical, TR-FRET, human UHRF1, single concentration | UHRF1 binding to methylated oligo | inhibition, % at 4.4 µM | actives 0.75% (n = 370,000) | AID 687016, 2013; in the data active = inhibition above about 21%;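 also: UHRF1 SRA domain binding a hemimethylated CpG hairpin DNA probe; 0% = median of test compound wells and 100% = reference inhibitor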
Target sequence (Q96T88 whole entry, looked up, the tested form may be a part): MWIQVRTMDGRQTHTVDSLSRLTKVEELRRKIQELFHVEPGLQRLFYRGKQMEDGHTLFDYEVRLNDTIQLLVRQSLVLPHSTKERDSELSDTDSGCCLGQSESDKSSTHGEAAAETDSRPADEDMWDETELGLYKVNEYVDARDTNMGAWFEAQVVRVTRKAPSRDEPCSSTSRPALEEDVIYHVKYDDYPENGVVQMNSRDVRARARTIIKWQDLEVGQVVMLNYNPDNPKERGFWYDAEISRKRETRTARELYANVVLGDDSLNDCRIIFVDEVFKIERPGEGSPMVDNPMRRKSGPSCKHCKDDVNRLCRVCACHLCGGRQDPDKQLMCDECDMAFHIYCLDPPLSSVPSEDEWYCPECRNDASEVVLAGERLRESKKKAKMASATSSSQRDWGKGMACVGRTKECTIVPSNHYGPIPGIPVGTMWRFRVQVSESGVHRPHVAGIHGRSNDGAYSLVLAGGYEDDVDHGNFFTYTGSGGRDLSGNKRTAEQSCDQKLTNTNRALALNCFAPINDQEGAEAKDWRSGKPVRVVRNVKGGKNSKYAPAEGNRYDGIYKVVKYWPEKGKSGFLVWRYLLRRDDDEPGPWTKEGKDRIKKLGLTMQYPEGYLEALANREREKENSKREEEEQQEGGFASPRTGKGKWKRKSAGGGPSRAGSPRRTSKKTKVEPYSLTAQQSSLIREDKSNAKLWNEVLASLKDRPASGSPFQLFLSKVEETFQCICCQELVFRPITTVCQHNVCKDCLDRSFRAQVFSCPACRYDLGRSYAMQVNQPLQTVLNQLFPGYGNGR
ABHD5-PLIN5 conf = ABHD5-PLIN5 interaction inhibitors, confirmation, biochemical, luminescence | shares compounds with ABHD5-PLIN5 inh | inhibition, % at 4 µM | actives 67% (n = 2,200) | AID 651612, 2012; in the data active = inhibition above about 23%;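 also: 0% = DMSO vehicle wells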
HNF4 split-luc = HNF4 dimerization inhibitors, counter-screen for ABHD5-PLIN5 interaction inhibitor project, biochemical, split-luciferase complementation, luminescence; shares compounds with ABHD5-PLIN5 inh; inhibition, % at 4 µM; actives 77% (n = 2,200);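 active = mean inhibition across replicate wells exceeding the computed hit threshold, cut at about 13% in these data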;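 also: light from luciferase halves that rejoin when HNF4 fusion proteins dimerize; 0% = DMSO only wells and the 100% control is not given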
Numbers without * were called inactive; x = no result given; ! = not active in a repeat. This is a sample that favours compounds with a hit; in the whole collection about 3.1% have one here.

SMILES | ABHD5-PLIN5 inh | PRMT1 inh | LEDGF integ inh | MBD2 DNA inh | RBBP9 inh | UHRF1 MBD2 ctr | ABHD5-PLIN5 conf | HNF4 split-luc
CCC1CCCCN1CCCNC(=O)c1ccc2c(c1)N(Cc1ccc(F)cc1)C(=O)c1ccccc1S2=O (configuration not stated) | 25.4* | 1.8 | 2.7 | -6.3 | x | -1.6 | 1.6 | 7.5
CCn1c(=O)cc(C(=O)OC)sc1=Nc1ccc(F)c(F)c1 | 27.4* | 0.9 | -1.9 | -3.9 | -8.5 | 3.2 | 59.3* | 39.7*
N=c1n(Cc2ccccc2)c2ccccc2n1CC(O)c1ccco1 (configuration not stated) | 23.4* | -0.5 | 0.3 | -3.2 | -3.4 | 1.8 | 8.0 | 14.8*
O=S(=O)(CS(=O)(=O)c1ccccc1)c1ccccc1 | 2.0 | -2.5 | 1.6 | -0.2 | x | 2.2 | x | x
Cc1cc(C)c2cc(C#N)c(SCC(=O)NCc3ccco3)nc2c1 | 34.9* | 4.1 | 2.8 | -0.7 | -4.6 | -18.8 | 66.4* | 73.5*
Cc1ccccc1CS(=O)(=O)c1ncc(Cl)c(C(=O)Nc2ccc(F)cc2)n1 | 77.5* | 17.1 | -1.4 | -7.8 | x | -1.5 | 88.7* | 90.2*
Cc1cc(C)c(NC(=O)CN2CCN3CCCC3C2)c(C)c1 (configuration not stated) | 31.5*! | 0.6 | 1.9 | -4.2 | -5.9 | -3.7 | 33.2* | 1.4
C=CCN(CC#Cc1ccccn1)Cc1ccc(OC)cc1OC | x | -0.6 | 4.0 | 3.3 | x | 0.5 | x | x
Cc1cccc(NC(=S)N(CCCN2CCOCC2)Cc2cn(C)c3ccccc23)c1 | 23.3* | 0.7 | 0.5 | 1.0 | -6.2 | 41.8* | 1.4 | -1.7
COc1ccc(S(=O)(=O)Nc2ccc(N3CCOCC3)cc2)cc1 | 2.1 | -2.8 | -1.3 | 3.3 | x | 1.9 | x | x
C#CCN1CC(N(C)CCOC(=O)CC2C=CCC2)CS1(=O)=O (configuration not stated) | x | 3.4 | -1.0 | -2.6 | x | -0.4 | x | x
COc1ccc(-n2nnnc2S(=O)(=O)CC(=O)N2CCCCC2)cc1 | 53.6* | 3.1 | -1.6 | 3.0 | 5.5 | -1.9 | 75.4* | 83.1*
CCC(=O)Nc1c(C#N)c2nc3ccccc3nc2n1-c1ccc(C)cc1 | -3.5 | 0.1 | -0.8 | -3.4 | x | -7.3 | x | x
Cc1ccc(C2=NN=C(NC(=O)CSc3nncn3C)SC2)cc1 | 44.9* | 93.8* | -9.9 | 4.5 | 7.0 | 0.4 | 70.2* | 102.1*
S=C(Nc1ccc(I)cc1)OC1CCC12CCC(c1ccccc1)CC2 (configuration not stated) | x | 4.2 | -4.0 | 3.0 | x | -0.7 | x | x
CC(C)(C)c1ccc(-c2nnc(SCC(=O)Nc3cccc4ccccc34)n2Cc2ccco2)cc1 | x | -1.4 | 3.5 | -2.7 | x | -1.1 | x | x
COc1ccccc1N1CCNC(C)C1=O (configuration not stated) | 57.2* | -1.2 | -2.9 | 1.5 | x | -1.8 | 7.3 | 14.7*
O=C(/C=C/c1cccc(O)c1)c1cccnc1 | 46.5* | 8.1 | -2.7 | 2.7 | -6.5 | 0.6 | 70.1* | 64.0*
O=C(Nc1cccc(S(=O)(=O)NC2=NCCCCC2)c1)c1cc(-c2ccccc2)nc2ccccc12 | 0.6 | 1.1 | -2.1 | -2.5 | -11.6 | -0.6 | x | x
Cc1ccc(Oc2c(C(N)=O)cc([N+](=O)[O-])cc2[N+](=O)[O-])cc1 | 63.1* | 6.2 | -0.1 | -2.5 | 4.9 | -0.4 | 94.7* | 74.1*
O=C(CNS(=O)(=O)c1ccc(Br)s1)N1CCN(c2ccccn2)CC1 | x | -0.8 | -0.7 | -0.3 | x | -1.3 | x | x
CCn1cc(CN2CCCC(C(=O)Nc3cccc(-c4cc5ccccc5[nH]4)c3)C2)c(C)n1 (configuration not stated) | 31.1* | 0.5 | 3.0 | 4.3 | x | 0.6 | 10.9 | 3.9
C=C1C(=O)[C@]23C[C@H]1CC[C@H]2[C@]1(C)[C@@H](OC(C)=O)CC[C@@](C)(C(=O)OC)[C@H]1C[C@@H]3OC(C)=O | 55.9* | 7.0 | -0.8 | 0.5 | x | -3.7 | 70.7* | 97.9*
COc1ccc(/C=C\C(=O)c2c(O)ccc3c(C)cc(=O)oc23)cc1OC | 49.8* | 3.4 | 3.0 | -4.9 | -17.1 | -1.6 | 74.0* | 60.9*
Cc1ccccc1Nc1nc(N)nc(COC(=O)c2ccco2)n1 | 2.9 | -1.7 | 0.4 | 2.0 | x | -1.3 | x | x
SMILES | ABHD5-PLIN5 inh | PRMT1 inh | LEDGF integ inh | MBD2 DNA inh | RBBP9 inh | UHRF1 MBD2 ctr | ABHD5-PLIN5 conf | HNF4 split-luc
COC(=O)C1CN(C2CC2)CCS(=O)(=O)N1Cc1cn(Cc2ccc(F)cc2)nn1 (configuration not stated) | x | -0.2 | -1.9 | 9.4 | x | 12.9 | x | x
O=C1C(=C(c2ccccc2)N2CCOCC2)Cc2ccccc21 | 81.5* | 6.5 | 5.0 | -0.6 | x | 0.0 | 97.5* | 94.9*
O=Cc1ccc(-c2nc3ccccc3s2)o1 | -3.5 | 3.0 | 3.5 | -4.8 | -1.6 | -6.8 | x | x
CCN1CCN(c2cc(N3CCc4ccccc4C3)c(F)cc2[N+](=O)[O-])CC1 | 25.8* | -2.1 | -1.1 | -13.0 | -0.5 | -11.8 | 14.8 | 2.7
O=C(/C=C/c1cccnc1)c1cccc(O)c1 | 63.2* | 7.7 | 1.3 | -1.4 | x | -3.5 | 81.1* | 89.8*
COc1ccc(C(=O)C(CN2CCOCC2)c2ccccc2)cc1F (configuration not stated) | 24.4* | 9.1 | 3.2 | 1.4 | -6.5 | 1.4 | 9.5 | 63.0*
COC(=O)[C@H](CC(C)C)N(CCCc1cn(Cc2ccccc2)nn1)S(=O)(=O)c1ccccc1Br | x | -2.2 | 4.6 | -7.7 | x | 2.2 | x | x
COC(=O)C1C=CC(OC2OC(COC(C)=O)C(OC(C)=O)C(OC(C)=O)C2OC(C)=O)n2c(=O)n(-c3ccccc3)c(=O)n21 (configuration not stated) | 25.7* | 4.2 | 1.6 | -0.6 | x | -2.5 | 18.1 | 71.9*
COc1ccc(CNS(=O)(=O)CC2NCc3cc(OC)ccc32)cc1 (configuration not stated) | x | -0.2 | 2.8 | -3.9 | x | -3.0 | x | x
COC(=O)[C@]12C[C@H](CC(=O)NCc3ccc(OC)c(OC)c3)C(=O)N(Cc3cccc4ccccc34)C1=C[C@H](COCc1ccccc1)O[C@@H]2C | x | -1.8 | -4.0 | 3.4 | x | 0.0 | x | x
CC(=O)CSc1nc2ccccc2s1 | 3.1 | 5.9 | -0.7 | 0.2 | -4.5 | -0.9 | x | x
